Reference: article PMC7966865 (Molecular Metabolism, 2021)

Key:
[1] = tested on: db/db mice; assay: Chronic study in db/db mice; format: in vivo, mouse; settings: for ALT / AST: 6-h-fasted plasma; for hepatic histology (H&E): after 10 days of treatment; for glucose levels during ITT: day 9, i.p. insulin 0.75U/kg, all time points; for HOMA-IR index (worsening of insulin resistance over the study) / HOMA-β: calculated from fasting glucose and insulin
Summary of the method: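 Male db/db mice (C57BL/6J background), 6–7 weeks old, were acclimated for 2 weeks and randomized by weight and glucose. They received vehicle, test compound or rosiglitazone (10 mg/kg in 0.5% methylcellulose) orally for 10 days. Body weight was recorded each morning before dosing. 6-h-fasted glucose and ELISA insulin on days 0, 5 and 10 gave HOMA-IR and HOMA-β. Fasted plasma ALT/AST were measured colorimetrically. N = 6–8.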

[2] = tested on: STZ-induced diabetic mice; assay: Chronic study in streptozotocin; format: in vivo, mouse
Summary of the method: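 Male C57BL/6J mice received STZ 50 mg/kg i.p. in citrate buffer pH 4.5 for 5 days, until glucose reached 300–450 mg/dL, then were randomized. Human recombinant FGF21 was given s.c. at 0.45 mg/kg daily from day 1. Test compound in Solutol HS-15:saline (5:95) was given p.o. at 32 mg/kg/dose twice daily from day 4. Readings: 6-h-fasted plasma TG (colorimetric), body weight change day 10 vs day 0, and day-11 perigonadal fat weight. N = 5–6.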

[3] = tested on: pCMV-Rluc; assay: Non-specific activity: constitutive pCMV-Rluc reporter in HEK293 cells; format: cell-based; settings: Homo sapiens, HEK293, read-out: Non-specific activities pCMV-Rluc IC50
Summary of the method: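 HEK293 cells in EMEM with 1% FBS were co-transfected with IRE-firefly luciferase, constitutive CMV-Renilla luciferase and a forkhead factor or RFP control plasmid. Test compound was added immediately as a 10-point half-log series in duplicate, at 0.5% final DMSO. After 24 h, lysates were read by Dual-Glo luciferase. Relative IC50 came from a four-parameter fit, with at least two independent experiments.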

[4] = Cell viability; format: cell-based; settings: human
Summary of the method: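 HEK293 cells were seeded overnight in EMEM with 1% FBS and then transfected for reporter assays. Test compound was added right after transfection as a 10-point half-log dilution in duplicate, at 0.5% final DMSO. After 24 h at 37 °C, medium taken off the cells was assayed for lactate dehydrogenase activity by LDH-Glo luminescence. At least two independent experiments were run.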

[5] = Mouse PK; format: in vivo
Summary of the method: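 Male ICR mice (N = 3 per route) were dosed with test compound in Solutol HS-15:saline (5:95 v/v), i.v. at 1 mg/kg or p.o. at 10 mg/kg. Blood was sampled at 0.083–24 h (8 time points) and processed to plasma. Plasma levels were measured by LC-MS/MS and used to calculate PK parameters.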

[6] = tested on: pGK-FFluc; assay: Non-specific activity: constitutive pGK-FFluc reporter in HEK293 cells; format: cell-based; settings: Homo sapiens, HEK293, read-out: Non-specific activities pGK-FFluc IC50
Summary of the method: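 In the wild-type FOXO1 format, HEK293 cells in EMEM with 1% FBS were co-transfected with IRE-NanoLuc, constitutive pGK-firefly luciferase and the FOXO1-WT plasmid. Test compound was dosed right after transfection as a 10-point half-log series in duplicate, at 0.5% final DMSO. After 24 h, lysates were read by Nano-Glo Dual-Luciferase. Relative IC50 came from a four-parameter fit, with at least two experiments.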

[7] = tested on: endogenous FOXO1 target gene expression (G6pc, Pck1, Foxo1 mRNA) in primary hepatocytes; assay: cAMP/Dex-induced gene expression; format: cell-based; settings: primary mouse hepatocytes, insulin 100 nM, 6 h; for effect on Foxo1 mRNA levels: cAMP + Dex, compound 10 10 μM; for cAMP/Dex-induced G6pc mRNA expression / cAMP/Dex-induced Pck1 mRNA expression: FOXO1 inhibitors 10 μM
Summary of the method: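 Hepatocytes from 8–10-week-old male C57/BL6 mice, plated on collagen at 200,000 cells/well, recovered 4–5 h, then serum-reduced (1% FBS M199, G418) 15–16 h. Stimulation: cAMP 100 μM + dexamethasone 1 μM, with test compound (10 μM, or 10 nM–10 μM). q-RT-PCR normalized to Ppia. For IC50: 0% = unstimulated, 100% = cAMP + Dex; 3–6 wells/concentration; 4 experiments pooled; 4-parameter fit.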

[8] = tested on: normal C57 mice / control mice (Foxo1 flox/flox); assay: Pyruvate tolerance test; format: in vivo, mouse
[9] = tested on: liver-specific Foxo1 knockout (LKO) mice; assay: Pyruvate tolerance test; format: in vivo, mouse; settings: three doses
Summary of the method: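 Liver-specific Foxo1 knockout mice (Albumin-Cre; Foxo1 flox/flox), male and female, were randomized by body weight and fed glucose. They received three oral doses of test compound at 10 ml/kg (8 am, 5 pm, 8 am), at 16 mg/kg in Optiform Select #8 or 30 mg/kg in 5% DMSO/95% PEG-400. After fasting, they were given sodium pyruvate 2 g/kg i.p. in saline. Tail glucose was read at 0–120 min. N = 7–15; tested once.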

[10] = male, ICR, mouse, plasma, iv, 1 mg/kg
[11] = male, ICR, mouse, plasma, po, 10 mg/kg

## CN(CCOc1ccc(CC2SC(=O)NC2=O)cc1)c1ccccn1 (centres unmarked) [rosiglitazone, reference compound]
[1]; male db/db mice, 6-h-fasted
  plasma TG: reduced plasma TG
[1]; male db/db mice
  ALT: not affected
  AST: not affected
  hepatic histology (H&E): exacerbated hepatic steatosis
  glucose levels during ITT: significantly reduced glucose levels
[1]; male db/db mice, rosiglitazone 10 mg/kg, ten days
  body weight: weight gain
[1]; male db/db mice, ten days
  HOMA-IR index (worsening of insulin resistance over the study): staunched
  HOMA-β: tended to be improved

## CN1CCN(c2ccc(C(=O)Nc3cc(-c4nc5ccccc5[nH]4)n[nH]3)cc2)CC1 [Compound 10, N-[3-(1H-1,3-benzodiazol-2-yl)-1H-pyrazol-5-yl]-4-(4-methylpiperazin-1-yl)benzamide]
[2]; day 10 compared to day 0
  body weight: trend toward reduced body weight
[2]; end of the study (day 11)
  reduction in perigonadal fat pad weight: > 50%
[3]
  IC50: > 24 µM
[1]; db/db mice, follow-up study, vs vehicle
  reduced food intake (trend): 12%
[1]; male db/db mice, 6-h-fasted
  plasma TG: no significant effects
  plasma total cholesterol (TC): no significant effects
[1]; male db/db mice
  ALT: not affected
  AST: not affected
  hepatic histology (H&E): no apparent effect
  glucose levels during ITT: significantly reduced glucose levels
[1]; male db/db mice, p.o. twice daily, ten days
  blood glucose: reduced blood glucose to an extent similar to the PPARγ agonist rosiglitazone
[1]; male db/db mice, ten days
  weight loss (trend): 5%
  HOMA-IR index (worsening of insulin resistance over the study): staunched
  HOMA-β: tended to be improved
[1]; male db/db mice, ten days, 6 h fast
  insulin levels: did not significantly affect
[4]
  CC50 at 24 h: > 24 µM
[5]; male ICR mice, IV 1 mg/kg
  CL: 22.7 mL/kg∗min
[5]; male ICR mice, IV 1 mg/kg, plasma
  AUCinf: 1.86 μM∗h
[5]; male ICR mice, PO 10 mg/kg, plasma
  AUCinf: 4.66 μM∗h
[5]; [10]
  Vd: 1.71 L/kg
  half-life: 73.8 min
[5]; male, ICR, mouse, plasma, oral, 10 mg/kg
  bioavailability: 25.5%
[5]; [11]
  Cmax: 1620 nM
  Tmax: 40.2 min
[6]
  IC50: > 10 µM
[7]
  effect on Foxo1 mRNA levels: did not affect
  cAMP/Dex-induced G6pc mRNA expression: significantly suppressed
  cAMP/Dex-induced Pck1 mRNA expression: significantly suppressed
[8]; normal C57 mice fasted overnight (16 h), 16 mg/kg p.o., three doses
  glucose lowering during PTT: ineffective at lowering glucose
[9]; LKO mice, 16 mg/kg/dose p.o.
  glucose levels during PTT: failed to reduce glucose levels

## CCn1cc(C(=O)O)c(=O)c2c(N)c(F)c(NC3CCCCC3)cc21 [AS1842856, reference compound]
[7]
  cAMP/Dex-induced G6pc mRNA expression: significantly suppressed
  cAMP/Dex-induced Pck1 mRNA expression: significantly suppressed
[8]; 4-h-fasted mice, higher dose level (30 or 100 mg/kg/dose tested) p.o.
  glucose excursion during PTT: significantly lowered glucose excursion
[8]; overnight-fasted C57 mice and control mice, 30 mg/kg p.o., three doses
  glucose levels during PTT: able to reduce glucose levels
[9]; liver Foxo1 knockouts, 30 mg/kg/dose p.o.
  glucose levels during PTT: reduced glucose levels

## insulin
[7]
  effect on Foxo1 mRNA levels: did not affect
  cAMP/Dex-induced G6pc mRNA expression: significantly suppressed
  cAMP/Dex-induced Pck1 mRNA expression: significantly suppressed

B1: FGF21: Human recombinant FGF21 (Sino Biological), fibroblast growth factor 21 (protein, UniProt Q9NSA1 29-209, looked up)
Fibroblast growth factor 21: HPIPDSSPLLQFGGQVRQRYLYTDDAQQTEAHLEIREDGTVGGAADQSPESLLQLKALKPGVIQILGVKTSRFLCQRPDGALYGSLHFDPEACSFRELLLEDGYNVYQSEAHGLPLHLPGNKSPHRDPAPRGPARFLPLPGLPPALPEPPGILAPQPPDVGSSDPLSMVGPSQGRSPSYAS
[2]; 6-h fast
  plasma TG: significantly reduced
